NS3 helicase inh: HCV NS3 helicase inhibition. AID 1800. 290,000 tested, 0.56% active. inhibition, % at 10.9 µM. NS3 helicase DNA unwinding, Cy5 molecular beacon fluorescence;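 active means inhibition above the mean of all tested compounds plus 3 SD, set per campaign, cut at about 35% in these data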
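Control set: DMSO versus 110 µM thioflavine S; Material: NS3 helicase fragment of HCV; Measured by: Cy5 fluorescence at 0 and 60 min, beacon hairpin quenching; Read-out basis: percent inhibition from t60/t0 fluorescence ratio; Times: reaction time 60 min, 25 °C; Repeats: single replicate; Compound dosing: single dose, 10.9 µM nominal final, DMSO 0.8% final.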
FGF22 binding: shifts melting point of recombinant human FGF22; Q9HCT0; recombinant FGF22 thermal shift, SYPRO orange fluorescence; percent of sucrose octasulfate shift, DMSO zero; activity (Tm shift, normalised), % at 9.99 µM; 340,000 tested, 1.5% active;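 active means mean Tm shift, scaled 0 neutral to 100 positive control, at about 1.3% or above, every replicate too, limit read from the data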
Target sequence (Q9HCT0 whole entry, looked up): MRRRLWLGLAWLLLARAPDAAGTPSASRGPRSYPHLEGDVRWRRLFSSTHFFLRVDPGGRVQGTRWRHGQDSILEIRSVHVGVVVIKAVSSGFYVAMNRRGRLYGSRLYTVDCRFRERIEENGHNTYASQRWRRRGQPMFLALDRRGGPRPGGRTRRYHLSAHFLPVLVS
EBNA-1 inhibitor: blocks EBNA-1 binding to DNA. 300,000 tested, 0.34% active. EBNA-1 DNA binding, fluorescence polarization. AID 1950. inhibition, % at 14.8 µM; in the data active means inhibition above about 28%
ZTA counter: ZTA (EBV) inhibition in EBNA-1 counter-screen. 320,000 tested, 0.15% active. inhibition, % at 11 µM. ZTA-DNA binding, fluorescence polarization. AID 2234; in the data active means inhibition above about 33%
Target sequence (P03206 whole entry, looked up): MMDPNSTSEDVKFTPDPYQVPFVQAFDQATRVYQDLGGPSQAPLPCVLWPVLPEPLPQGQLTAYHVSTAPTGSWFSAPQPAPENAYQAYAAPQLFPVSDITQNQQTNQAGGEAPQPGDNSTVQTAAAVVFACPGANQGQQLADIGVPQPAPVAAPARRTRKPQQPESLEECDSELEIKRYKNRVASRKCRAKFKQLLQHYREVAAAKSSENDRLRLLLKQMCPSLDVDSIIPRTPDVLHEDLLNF
DNA FID counter: displaces DNA intercalator in HCV helicase counter-screen | DNA fluorescent intercalator displacement, fluorescence | inhibition, % at 7.9 µM | 290,000 tested, 0.17% active | AID 1845; in the data active means inhibition above about 37%;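 further: higher means more ethidium bromide displaced from hairpin DNA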
GRIN3A LBD mod: modulators (binders) of human NR3A ligand-binding domain. Tm shift relative to glycine control, % at 25 µM. NR3A LBD differential scanning fluorimetry, Tm shift; 0% = protein alone, 100% = glycine-bound protein. 340,000 tested, 2.5% active;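 active means melting temperature shift of at least 10% of the positive control shift, at one fixed dose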
Hits are given with their value; i = inactive; nt = no result given. This is a sample that favours compounds with a hit; in the whole collection about 3.6% have one here.

SMILES	NS3 helicase inh	FGF22 binding	EBNA-1 inhibitor	ZTA counter	DNA FID counter	GRIN3A LBD mod
C[C@@H]1CCCCO[C@@H](CN(C)S(C)(=O)=O)[C@@H](C)CN([C@@H](C)CO)C(=O)c2cc(NS(C)(=O)=O)ccc2O1	nt	i	nt	nt	nt	nt
COCC(=O)Nc1ccc2c(c1)[C@H]1C[C@@H](CC(=O)NCc3ccc(Cl)cc3)O[C@@H](CO)[C@H]1O2	nt	i	nt	nt	nt	nt
N=C1S/C(=C\c2ccc(O)cc2)C(=O)N1c1ccc(F)cc1	i	nt	i	i	i	22
CS(=O)(=O)N1CCc2cc(C(=O)Nc3cccc([N+](=O)[O-])c3)ccc21	i	i	i	i	i	31
C[C@@H]1CCCCO[C@@H](CN(C)Cc2ccc3c(c2)OCO3)[C@@H](C)CN([C@@H](C)CO)C(=O)c2cc(NC(=O)CCCN(C)C)ccc2O1	nt	i	nt	nt	nt	nt
Cc1ccc(OCCCC(=O)Nc2ccc(S(N)(=O)=O)cc2)cc1	i	43.4	i	i	i	i
COc1cccc(C(=O)CN2CCN(S(=O)(=O)c3cccc([N+](=O)[O-])c3)CC2)c1	i	43	i	i	i	i
S=C(Nc1ccc(Nc2ccccc2)cc1)Nc1ccccn1	i	43	i	i	i	i
O=c1[nH]c(C(Cl)Cl)nc2sc3c(c12)CCN(Cc1ccccc1)C3	i	i	i	i	i	15
N#Cc1nc(-c2ccc(OCc3ccccc3)cc2)oc1NCc1ccco1	i	nt	i	i	i	i
O=C(C[C@@H]1C[C@@H]2c3cc(NC(=O)C4CCC4)ccc3O[C@@H]2[C@H](CO)O1)NCc1ccccc1F	nt	i	nt	nt	nt	nt
CCNC(=O)c1ccc(CSc2nc3ccccc3s2)cc1	i	i	i	i	i	33
C/C(=N/Nc1ccc([N+](=O)[O-])cc1)c1ccc(C)cc1C	i	i	i	i	i	23.6
Cc1ccc(NC(=O)Nc2ccc(S(N)(=O)=O)cc2)cc1	i	i	i	i	i	11.1
COc1cccc(-c2cc(N)nn2C(=O)Nc2ccc(Cl)cc2)c1	i	i	i	i	i	27
Cc1ccc(S(=O)(=O)NC(=O)Nc2ccc(F)c(F)c2)cc1	i	i	i	i	i	i
COCC#Cc1ccc2c(c1)O[C@@H](CN(C)C(=O)Nc1ccccc1F)[C@@H](C)CN([C@@H](C)CO)S2(=O)=O	nt	i	nt	nt	nt	nt
O=C(O)c1cccc(NC(CNS(=O)(=O)c2ccc(Cl)cc2)c2ccccc2)c1 (stereo not given)	i	i	i	i	i	i
O=C(C[C@@H]1CC[C@@H]2[C@H](COC[C@H](O)CN2C(=O)c2ccccc2)O1)N1CCOCC1	nt	i	nt	nt	nt	nt
COc1ccc(CNC(=O)C/C(C)=N/NC(=O)COc2ccc(C)cc2Br)cc1	i	43.1	i	i	i	i
CCOC(=O)C1CN(Cc2ccccc2)C(=O)C1=O (stereo not given)	nt	i	nt	nt	nt	i
Cc1ccc(S(=O)(=O)N2CCN(Cc3ccsc3)CC2)cc1	i	43.0	i	i	i	i
CC(C)NC(=O)N[C@H]1C=C[C@H](CC(=O)NC2Cc3ccccc3C2)O[C@@H]1CO	nt	i	nt	nt	nt	nt
O=C(NNC(=S)NC(=O)c1ccco1)c1ccc(F)cc1	i	6.2	i	i	i	i
C#CCOCCOCCOCCNc1nc(N2CCN(C(=O)[C@H]([C@@H](C)CC)n3cc([C@@H](N)CC(C)C)nn3)CC2)nc(N2CCN(C(=O)[C@H](Cc3cc4ccccc4[nH]3)n3cc([C@@H](N)Cc4ccc(O)cc4)nn3)CC2)n1	i	nt	i	i	44	i
SMILES	NS3 helicase inh	FGF22 binding	EBNA-1 inhibitor	ZTA counter	DNA FID counter	GRIN3A LBD mod
CC(=O)Nc1ccc(C(=O)Nc2nc(-c3ccccn3)cs2)cc1	i	44	i	i	i	i
O=C(c1ccc2c(=O)n(-c3ccccc3)c(=S)[nH]c2c1)N1CCN(c2ccccc2)CC1	nt	i	nt	i	nt	i
CC(=O)Nc1ccc(S(=O)(=O)N2CCC(c3nc4ccccc4[nH]3)CC2)cc1	i	nt	i	i	i	i
O=C(Cc1ccc(Cl)c(Cl)c1)Nc1cccc2ncccc12	i	43	i	i	i	i
O=C1CCCCC1Sc1nnc(-c2ccc3c(c2)OCO3)o1 (stereo not given)	i	43	i	i	i	i
Nc1c(C(=O)Nc2ccc(S(=O)(=O)N3CCCC3)cc2)sc2nc3ccc(OC(F)(F)F)cc3cc12	i	nt	i	i	i	22
O=C(Nc1ccccc1N1CCCCC1)c1ccc([N+](=O)[O-])o1	nt	i	nt	nt	nt	i
Cc1ccc2oc(=O)c3cc(C(=O)NCCCN4CCCC(C)C4)sc3c2c1 (stereo not given)	i	i	i	i	39	i
CO[C@@H]1CN(C)C(=O)c2ccc(NS(=O)(=O)c3cn(C)cn3)cc2OC[C@@H](C)NC[C@@H]1C	nt	i	nt	nt	nt	nt
Cn1c(=O)cc(C(=O)N/N=C/c2ccc(Cl)cc2)[nH]c1=O	i	i	i	i	i	13
Cc1cccc(NC(=O)NNC(=O)c2cc3ccccc3cc2O)c1C	i	i	i	i	i	i
CN(c1ccc(OCc2nnc(-c3ccccc3)o2)cc1)S(=O)(=O)c1ccccc1	i	nt	i	i	i	20.4
O=C(C[C@H]1C=C[C@H](NC(=O)CN2CCOCC2)[C@@H](CO)O1)NCCc1ccccc1	nt	i	nt	nt	nt	nt
NC(=O)c1nn(-c2ccc(Cl)cc2Cl)c(=O)cc1O	i	44.0	i	i	i	i
COc1cccc(C2=NN(C(=O)c3ccc(C)o3)C(O)(C(F)(F)F)C2)c1 (stereo not given)	i	43	i	i	i	i
CN(C)CC(=O)Nc1ccc2c(c1)[C@@H]1C[C@@H](CC(=O)NCc3cccnc3)O[C@@H](CO)[C@@H]1O2	nt	i	nt	nt	nt	nt
CC(C)(C)NC(=O)CSc1nc(N)c(NC(=O)c2ccccc2F)c(=O)[nH]1	i	44	i	i	i	i
CN(CC(=O)NC1CC(C)(C)NC(C)(C)C1)S(=O)(=O)c1cc(Cl)ccc1Cl	i	43	i	i	i	i
C[C@H](CO)N1C[C@H](C)[C@H](CN(C)Cc2ccc(-c3ccccc3)cc2)Oc2c(NC(=O)NC3CCCCC3)cccc2C1=O	nt	i	nt	nt	nt	nt
CC(=O)Nc1ccc(S(=O)(=O)Nc2cccc(-c3nc4cc(C)ccc4o3)c2)cc1	nt	i	i	i	nt	16
COc1cccc(-c2nc(-c3ccc(NC(=O)c4cccnc4)cc3)no2)c1	i	nt	i	i	i	i
CN(C)c1ccc2c(c1)[C@H]1C[C@H](CC(=O)NCc3ccc(Cl)cc3)O[C@@H](CO)[C@H]1O2	nt	i	nt	nt	nt	nt
Fc1ccc(C2CC(c3ccco3)=NN2c2ccccc2)cc1 (stereo not given)	i	nt	i	i	i	i
N/C(=N\N=C\c1ccc2c(c1)OCO2)SC1CC(=O)N(c2ccc(C(=O)O)cc2)C1=O (stereo not given)	i	i	i	i	i	i
O=C(C[C@@H]1CC[C@H]2[C@@H](COC[C@H](O)CN2Cc2ccccc2F)O1)N[C@H]1CCN(Cc2ccccc2)C1	nt	i	nt	nt	nt	nt
